Assay results as given in ChEMBL document CHEMBL4477197, “Antitumor Activity of Spicatoside A by Modulation of Autophagy and Apoptosis in Human Colorectal Cancer Cells” (J Nat Prod, 2016).
Active and inactive are the calls of the source. The calls are words filed in the database; no cut-off is given here.

Tested on: HCT-116
Test: Induction of autophagy in human HCT116 cells assessed as formation of acidic vesicular organelles at 20 uM after 24 hrs in presence of bafilomycin A1 by acridine orange staining based assay
Type: functional, cell-based
Outline: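 Cells were seeded at 1 × 10^5/well, grown 24 h, then treated 24 h with 20 μM compound, 2.5 nM bafilomycin A1, or both. They were stained with acridine orange (2 μg/mL) for 15 min and washed in DPBS. AO-positive cells were quantified by high-content imaging and expressed as an index versus vehicle. Triplicates.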

C[C@H]1CC[C@@]2(OC1)O[C@H]1C[C@H]3[C@@H]4CC=C5C[C@@H](O)C[C@@H](O[C@@H]6O[C@H](C)[C@H](O)[C@H](O[C@@H]7OC[C@@H](O)[C@H](O)[C@H]7O)[C@H]6O[C@@H]6O[C@H](CO)[C@@H](O)[C@H](O)[C@H]6O)[C@]5(C)[C@H]4CC[C@]3(C)[C@H]1[C@@H]2C
Activity: inactive
